Hits are enriched below; roughly 2.6% of the tested compounds scored in any of these assays.
ERAP1 HTS inh – blocks human ERAP1 aminopeptidase activity | Q9NZ08 | recombinant ERAP1, Leu-AMC fluorescence, 60 min | inhibition, % at 10.7 µM | 340,000 tested, 0.15% active | AID 652197;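 active = mean replicate inhibition of at least 30%, or all replicates individually reaching that 30% level; inactive = mean below 30% and not every replicate reaching it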;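 also: 0% = neutral control wells and 100% = L-leucinethiol positive control wells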
F508del corr – correctors of CFTR F508del function in bronchial epithelial cells | CFBE cells, YFP halide quenching; stimulated with forskolin plus potentiator P3; % fluorescence drop versus neutral controls | activity (quench increase), % at 7.58 µM | 350,000 tested, 0.36% active;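 active = mean added fluorescence quench of at least 8% versus neutral control, with both replicates also reaching 8%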;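 also: cells transiently co-express mutant CFTR-F508del with the halide-sensitive YFP; corrector assay measuring rescue of mutant channel to the surface after 24 h compound exposure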
miR122 inh – miR-122 inhibition in Huh7 cells | 340,000 tested, 0.3% active | activation (reporter increase), % at 12.5 µM | Huh7 miR-122 Renilla luciferase sensor, 48 h; neutral wells = 0, positive control = 100;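 active = mean replicate activation score at least 90 and every replicate individually at or above 90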;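 also: higher luciferase means less miR-122 activity so hits act as miR-122 inhibitors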
DENV2 CPE rescue – protects cells from dengue virus 2 cytopathic effect. DENV2-infected cells, cytopathic effect rescue, plate reader. CPE inhibition, % at 9.99 µM. 350,000 tested, 1.7% active. AID 651640; in the data active = CPE inhibition above about 20%, passing the limit was not always enough; tested in BHK-21 cells;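 also: 0% = median of neutral control wells and 100% = median of positive control wells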
GSIS activator – primary screen for activators of insulin secretion dependent on glucose, INS-1E cells, GLuc reporter luminescence; 370,000 tested, 0.61% active; INS-1E GLuc reporter insulin secretion, 2-3 h; AID 743287; activation, % at 16.6 µM;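 active = lowest replicate activation of at least 40%, so every replicate reaches that level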;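 also: 0% = median of neutral control wells and 100% = median of IBMX positive control wells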
E-sel inducer – E-selectin induction on HUVECs | P16581 | 260,000 tested, 0.37% active | AID 686992 | activation, % at 7.58 µM | HUVEC E-selectin immunofluorescence imaging; normalized: neutral wells 0, TNF-alpha wells 100;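 active = mean E-selectin-positive cell signal at least 10% of the positive control, reached in at least 60% of replicates, without over 20% cell loss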
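Read-out basis: % PE-positive cells; Test system: HUVEC primary endothelial cells; Technique: immunofluorescence imaging; Dosing: single-point compound dose.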
* hit, by the source's call; i = inactive; ? = inconclusive; . = not tested or not shown; [ ] = another dose, or the depositor's remark.

SMILES	ERAP1 HTS inh	F508del corr	miR122 inh	DENV2 CPE rescue	GSIS activator	E-sel inducer
C[C@@H]1CN([C@@H](C)CO)C(=O)c2cc(C#CCN(C)C)cnc2O[C@@H]1CN(C)Cc1ccc(-c2ccccc2)cc1	-1.9	-3.8	-9.6[16.7 µM]	?	1.8	-0.2
CCOC(=O)c1[nH]c(C)c(C(=O)Nc2ccccc2C)c1C	-0.3	4.2	138.3*	2.5	16.9	0.1
O=S(=O)(c1ccc(S(=O)(=O)N(Cc2ccccc2)Cc2ccco2)cc1)N1CCCC1	0.6	.	-1.2	.	1.1	.
Cc1cc(C(=O)OCC(=O)NCc2ccc3c(c2)OCO3)c2ccccc2n1	-1.8	1.6	-1.4	-2.2	15.3	5.4
Cc1ccccc1C(=O)N1CCC(C(=O)NN2C(=O)NC3(CCC(C)CC3)C2=O)CC1 (stereo not drawn)	-0.7	2.0	1.1	-5.1	-0.6	.
COc1ccc(-c2cc(NC(C)=O)c3ncc(-c4cccc(C(C)=O)c4)n3c2)cc1OC	15.4	-1.5	5.1	48.8*	4.6	-0.1
O=C(C[C@H]1C[C@H]2c3cc(NC(=O)Nc4ccccc4F)ccc3O[C@H]2[C@H](CO)O1)NCc1ccncc1	-0.8	2.0	-4.6[16.7 µM]	-0.5	10.3	0.1
C[C@@H](CN1C2=NC[C@H](Cc3ccc(O)cc3)N2C[C@H]1Cc1ccc(O)cc1)NC(=O)CCC1CCCCC1	.	2.1	2.6	-13.0	1.3	-0.1
Cc1noc(C)c1NC(=O)Nc1cccc2c1O[C@@H](CN(C)Cc1ccc(Cl)c(Cl)c1)[C@H](C)CN([C@H](C)CO)C2=O	4.4	-2.3	9.5[16.7 µM]	-4.0	-26.9	-2.1
COc1ccc(S(=O)(=O)NCC2CCCO2)cc1Cl (stereo not drawn)	2.0	-0.2	49.0	2.7	-1.4	-0.1
O=C1C[C@H](c2ccccc2)C(=O)N[C@H](c2ccccc2)C/C=C\C[C@H](c2ccccc2)N1	.	.	.	.	8.1	.
O=C(c1cccs1)c1coc2ccc(O)c(CN3CCOCC3)c12	0.4	.	-0.4	.	65.4*	.
C[C@H](CO)N1C[C@H](C)[C@@H](CN(C)Cc2ccc(C(=O)O)cc2)Oc2ccc(NC(=O)C3CC3)cc2C1=O	0.5	0.9	8.0[16.7 µM]	-1.0	18.1	1.4
N=c1c(C(=O)NCC2CCCO2)cc2c(=O)n3ccccc3nc2n1C1CCCC1 (stereo not drawn)	i	1.2	5.3	-1.5	4.5	0.5
O=C(Nc1ccc(F)cc1)N1C[C@H]2[C@@H](c3ccccc31)[C@@H](CO)N2Cc1ccccc1Cl	1.4	0.4	-4.5[16.7 µM]	30.0*	-24.3	0.3
COc1ccc(-c2cnc3c(NC=O)cc(-c4ccccc4)cn23)cc1OC	0.0	13.2*	-0.3	-3.9	22.5	0.4
C[C@@H]1CN([C@H](C)CO)C(=O)c2c(c3ccccc3n2C)-c2ccccc2CO[C@@H]1CN(C)C(=O)c1cc(Cl)cc(Cl)c1	-0.5	1.6	.	59.6*	-5.7	2.2
COc1cccc(CNC(=O)C[C@H]2CC[C@@H](NC(=O)C3CCC3)[C@H](CO)O2)c1	-1.7	2.1	.	35.5*	9.9	-1.4
CN1CCN(C(=O)C[C@@H]2CC[C@@H]3[C@H](COC[C@@H](O)CN3Cc3ccc4c(c3)OCO4)O2)CC1	1.2	-3.3	1.7[16.7 µM]	99.8*	4.6	0.2
CN(C)CC#Cc1ccc([C@@H]2[C@@H](CO)N3C(=O)CN(C(=O)c4cccnc4)C[C@@H]23)cc1	2.7	0.9	.	11.2	-2.6	0.5
COc1ccc(NC(=O)Nc2ccc3c(c2)C(=O)N([C@@H](C)CO)C[C@H](C)[C@H](CN(C)Cc2ccc(Cl)c(Cl)c2)OCCCC[C@@H](C)O3)cc1	2.2	1.5	2.2[16.7 µM]	11.3	-7.1	0.1
O=C(c1cccnc1)N1CC2(C1)[C@@H](c1ccccc1)[C@@H](CO)N2CC1CC1	1.6	2.7	.	20.3*	6.9	0.6
S=C(Nc1ccccc1)Nc1ccc2cn[nH]c2c1	-1.4	2.9	3.5	-3.0	-21.3	3.0
Cc1ccccc1S(=O)(=O)NCC[C@@H]1CC[C@H](NC(=O)C2CCCC2)[C@@H](CO)O1	0.8	-0.6	-15.2[16.7 µM]	22.9*	-13.4	0.1
Cc1ccc2c(CN3CCCc4ccccc43)cc(=O)oc2c1C	.	.	147.4*	.	.	.
SMILES	ERAP1 HTS inh	F508del corr	miR122 inh	DENV2 CPE rescue	GSIS activator	E-sel inducer
COc1ccc(NC(=O)Nc2cccc3c2O[C@@H](CN(C)S(=O)(=O)c2ccc(Cl)cc2)[C@H](C)CN([C@@H](C)CO)C3=O)cc1	-2.9	-3.7	2.7[16.7 µM]	4.7	55.1	-0.2
CC(C)C#Cc1ccc2c(c1)O[C@@H](CN(C)C(=O)Cc1ccccn1)[C@@H](C)CN([C@H](C)CO)S2(=O)=O	-1.7	2.3	-6.3[16.7 µM]	-1.3	-4.1	-0.1
COc1ccc(NC(=O)N[C@H]2CC[C@H](CCNC(=O)c3ccccc3F)O[C@H]2CO)cc1	0.1	3.4	.	1.1	-1.8	0.3
O=C(C[C@@H]1C[C@H]2c3cc(NC(=O)C4CCC4)ccc3O[C@H]2[C@@H](CO)O1)NCc1cccnc1	0.3	-3.5	10.1[16.7 µM]	0.0	-1.4	0.2
CCS(=O)(=O)N1CCCCN2[C@H](C1)[C@H](c1ccc(-c3ccc(C#N)cc3)cc1)[C@@H]2CO	4.4	3.5	0.7[16.7 µM]	1.9	-15.5	-0.6
CC(=O)N1CC(=O)N2[C@H](C1)[C@H](c1ccc(C#CC(C)C)cc1)[C@@H]2CO	-3.5	1.6	.	9.5	4.9	0.2
CCCCn1nc(NC(=O)CC)c2cc3cc(OC)ccc3nc21	-4.1	9.6*	9.1	3.5	29.5	1.9
CC(C)NC(=O)N(C)C[C@@H]1OCCCC[C@H](C)Oc2ccc(NS(=O)(=O)c3ccccc3)cc2C(=O)N([C@H](C)CO)C[C@@H]1C	-2.2	0.8	-6.8[16.7 µM]	-0.9	37.5	0.1
Cc1ccccc1N=C1Nc2ccccc2N[C@]12C[C@H]1CCC(=O)N3CC[C@@H](C2)[C@@H]13	1.2	0.7	6.8	148.3*	.	-0.3
C[C@H]1CN([C@@H](C)CO)C(=O)c2cc(-c3cccnc3)cnc2O[C@H]1CN(C)C	3.2	1.2	-2.5[16.7 µM]	73.0*	-4.7	0.0
CCc1nc(SCc2ccccc2C)n[nH]1	0.3	.	9.5	32.3*	.	.
COc1ccc(OCCOc2ccc(N(C)S(=O)(=O)c3ccccc3)cc2)cc1	4.7	-1.6	.	0.7	25.4	.
COc1ccc(Cl)cc1C(=O)Nc1cccc(-c2ccc3nncn3n2)c1	2.8	-0.5	.	2.4	43.0*	.
C[C@@H]1CN([C@@H](C)CO)C(=O)c2cc(N(C)C)ccc2O[C@@H](C)CCCCO[C@H]1CN(C)C(=O)CCC(F)(F)F	-2.3	-2.3	4.5[16.7 µM]	?	-7.0	-0.3
CN1c2ccc(-c3ccccc3)cc2[C@@H]2[C@@H](CCN2C(=O)c2ccccc2)[C@@H]1CO	-7.2	-1.9	19.2[16.7 µM]	-21.1	-10.5	0.2

Compound activity deposited in PubChem BioAssay by Broad Institute.
